Assay results pooled from the literature.
Lines come from different studies, so protocols differ.

Cc1ncc2n1-c1ccc(Cl)cc1C(c1ccccc1F)=NC2
half-life (metabolic stability; dog, hepatocytes): 0.616 h

O=C(O)CCCOc1ccc(F)cc1-c1cc(-c2ccccc2C(F)(F)F)n(-c2ccccc2)n1
NOAEL (general toxicity; rat; intravenous, 25 µg/kg, single dose): ≥ 0.025 mg/kg

CC(=O)c1c(C)c2cnc(Nc3ccc(C4CCN(CCS(C)(=O)=O)CC4)cn3)nc2n(C2CCCC2)c1=O
half-life (metabolic stability; dog, liver S9): 1.72 h

CC(=O)Oc1ccc(C=CC(=O)O)cc1OC(C)=O
CC50 (HaCaT; cell growth or viability, MTT; 24 h): > 250 µM

COc1cc(C2C3=C(COC3=O)N(CCO)c3cc4c(cc32)CCC4)cc(OC)c1OC (centres unmarked)
MTD (general toxicity; female Sprague-Dawley rat; intraperitoneal, single dose): ≥ 400 mg/kg

COC(=O)C=Cc1ccc(OC(C)=O)c(OC(C)=O)c1
CC50 (HaCaT; cell growth or viability, MTT; 24 h): 201 µM

Cc1ccc2cc(N3CCC4(O)C(=O)c5cc(C)c(C)cc5N=C34)ccc2n1 (centres unmarked)
NOAEL (general toxicity; rat; intravenous, multiple doses): ≥ 20 mg/kg

CC(C)CC(=O)OC[C@H]1O[C@@](C#N)(c2ccc3c(N)ncnn23)[C@H](O)[C@@H]1O
half-life (metabolic stability; dog, plasma; 5 µM): > 3.1 h
